ChEMBL document CHEMBL1131329, “Synthesis and antiviral activity of novel acyclic nucleosides: discovery of a cyclopropyl nucleoside with potent inhibitory activity against herpesviruses” (J Med Chem, 1998)
Values after ≈ are worked out from the molar mass of the structure shown.

Experiments:
HFF [1] = assay: Selectivity index is the ratio between IC50 (Anti-VZV Activity (DM625 in HFF Cells)) and minimum cytotoxic concentration (against HFF cells) values of the compound; assay type: functional
HFF [2] = assay: Inhibitory activity against DM625 strain of zoster virus(VZV) by plaque reduction assay in HFF cells; assay type: functional, cell-based; conditions: Homo sapiens
Vero [3] = assay: Inhibition of Tomioka strain of herpes simplex virus( Tomioka strain of HSV-1) by quantitative CPE reduction assay in vero cells; assay type: functional, cell-based, Human alphaherpesvirus 1
Outline: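 Vero cells in EMEM with 2% FBS, 3-fold compound dilutions, infected with HSV-1 Tomioka at about 100 TCID50 per well. After 3 days at 37 °C in 5% CO2, cells stained with neutral red for 45 min. Dye eluted in pH 4.2 citrate-ethanol, A550 read. Cell control set to 100% and blank to 0%; IC50 is the concentration giving 50% OD. Quadruplicate.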

HFF [4] = assay: Minimum cytotoxic concentration against uninfected HFF cells; assay type: functional, Homo sapiens
Outline: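 Uninfected HFF cells under MEM with 2% FBS in 0.25% agarose overlay with test compound, 5 days at 37 °C in 5% CO2. Examined microscopically for gross morphologic changes, then treated with MTT and 30% SDS; highest concentration 320 μg/mL. Value is the minimum concentration giving morphologic change. Triplicate.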

CCRF-CEM [5] = assay: Inhibitory activity against 1RF strain of HIV-1 by plaque reduction assay in CEM cells; assay type: functional, cell-based
Outline: (§1)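 CEM cells pregrown in RPMI 1640 with 10% FCS; HIV-1 RF strain, 32-100 CCID50 units per 0.1 mL, added together with test compound. Incubated 7 days at 37 °C in 5% CO2. CPE inhibition read by MTT dye uptake; IC50 derived. Triplicate.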

Vero [6] = assay: Cytotoxic concentration to uninfected vero cells; assay type: functional, Chlorocebus sabaeus
Outline: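 Uninfected Vero cells were run through the same neutral red dye-uptake method as the antiviral test: 3-fold dilutions in EMEM with 2% FBS, 3 days at 37 °C in 5% CO2, A550 read. CC50 is the concentration giving 50% of the cell-control OD. Quadruplicate.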

CCRF-CEM [7] = assay: Cytotoxic concentration against uninfected CEM cells; assay type: functional, Homo sapiens
Outline: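 Uninfected CEM cells in RPMI 1640 with 10% FCS, exposed to test compound for 7 days at 37 °C in 5% CO2. Cytotoxicity measured by MTT dye uptake and expressed as CC25. Triplicate.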

CCRF-CEM [8] = assay: Compound tested for inhibitory activity by plaque reduction assay against HIV-1RF strain in CEM cells; assay type: functional, cell-based; conditions: Homo sapiens; outline: as §1
CCRF-CEM [9] = assay: compound tested for anti-HIV-1 activity by plaque reduction assay against HIV-1 in CEM cells; assay type: functional; conditions: Homo sapiens; outline: as §1
CCRF-CEM [10] = assay: compound tested for inhibitory activity by plaque reduction assay against HIV-1 in CEM cells; assay type: functional, cell-based; conditions: Homo sapiens
[11] = Chlorocebus sabaeus, Vero, read-out: IC50
[12] = Homo sapiens, CCRF-CEM, read-out: IC50
[13] = Chlorocebus sabaeus, Vero, read-out: CC50

| Compound | IC50 (Vero [3]; [11]) | IC50 (CCRF-CEM [5]; [12]) | CC50 (Vero [6]; [13]) | CC25 (CCRF-CEM [7]) | further results |
| --- | --- | --- | --- | --- | --- |
| Nc1ncnc2c1ncn2C[C@]1(CO)C[C@@H]1CO | 47 µg/mL (≈ 189 µM) | > 100 µg/mL | 120 µg/mL (≈ 481 µM) | 19.8 µg/mL (≈ 79.4 µM) | SI (HFF [1]): 16; IC50 (HFF [2]): 19.8 µg/mL (≈ 79.4 µM); MTC (HFF [4]): 320 |
| Nc1nc(O)c2ncn(C[C@@]3(CO)O[C@@H]3CO)c2n1 | > 500 µg/mL | – | > 500 µg/mL | – | – |
| Nc1nc(O)c2ncn(C[C@@]3(CO)C[C@H]3CO)c2n1 | 10 µg/mL (≈ 37.7 µM) | > 100 µg/mL | > 500 µg/mL | >100 µg/mL | SI (HFF [1]): 16; IC50 (HFF [2]): 19.4 µg/mL (≈ 73.1 µM); MTC (HFF [4]): 320 µg/mL |
| OC[C@@H]1C[C@@]1(CO)Cn1cnc2c(O)ncnc21 | > 500 µg/mL | 25.7 µg/mL (≈ 103 µM) | > 500 µg/mL | >100 µg/mL | – |
| Nc1ccn(C[C@]2(CO)C[C@H]2CO)c(=O)n1 | > 500 µg/mL | > 100 µg/mL | > 500 µg/mL | >100 µg/mL | – |
| Nc1nc(O)c2ncn(CC3[C@@H](CO)[C@H]3CO)c2n1 (stereo partly drawn) | > 500 µg/mL | – | > 500 µg/mL | – | – |
| Nc1nc(O)c2ncn(C[C@@]3(CO)O[C@H]3CO)c2n1 | 14 µg/mL (≈ 52.4 µM) | – | > 500 µg/mL | – | – |
| OC[C@H]1C[C@@]1(CO)Cn1cnc2c(O)ncnc21 | > 500 µg/mL | 20.1 µg/mL (≈ 80.3 µM) | > 500 µg/mL | >100 µg/mL | – |
| Nc1ccn(C[C@]2(CO)C[C@@H]2CO)c(=O)n1 | 120 µg/mL (≈ 533 µM) | 23.7 µg/mL (≈ 105 µM) | > 500 µg/mL | >100 µg/mL | – |
| Nc1nc(O)c2ncn(CC3[C@H](CO)[C@H]3CO)c2n1 (stereo partly drawn) | > 500 µg/mL | – | > 500 µg/mL | – | SI (HFF [1]): 1.3; IC50 (HFF [2]): 240 µg/mL (≈ 905 µM); MTC (HFF [4]): 320 µg/mL |
| Nc1nc(O)c2ncn(C/C(=C\CO)CO)c2n1 | 4.2 µg/mL (≈ 16.7 µM) | > 100 µg/mL | > 500 µg/mL | >100 µg/mL | SI (HFF [1]): 100; IC50 (HFF [2]): 3.2 µg/mL (≈ 12.7 µM); MTC (HFF [4]): 320 µg/mL |
| Nc1ncnc2c1ncn2C/C(=C/CO)CO | > 500 µg/mL | > 100 µg/mL | 260 µg/mL (≈ 1110 µM) | >100 µg/mL | – |
| Cc1cn(C/C(=C/CO)CO)c(=O)[nH]c1=O | > 500 µg/mL | > 100 µg/mL | > 500 µg/mL | >100 µg/mL | – |
| Cc1cn(C/C(=C\CO)CO)c(=O)[nH]c1=O | > 500 µg/mL | > 100 µg/mL | > 500 µg/mL | >100 µg/mL | – |
| Nc1ncc2ncn(CC3(CO)CC3CO)c2n1 (stereo not drawn) | 30 µg/mL (≈ 120 µM) | – | > 500 µg/mL | – | – |
| Nc1nc(O)c2ncn(C/C(=C/CO)CO)c2n1 | 4.2 µg/mL (≈ 16.7 µM) | > 100 µg/mL | > 500 µg/mL | >100 µg/mL | SI (HFF [1]): >6.1; IC50 (HFF [2]): 52.8 µg/mL (≈ 210 µM); MTC (HFF [4]): >320 µg/mL |
| Nc1nc(O)c2ncn(C[C@]3(CO)C[C@H]3CO)c2n1 | 0.02 µg/mL (≈ 0.0754 µM) | > 100 µg/mL | 240 µg/mL (≈ 905 µM) | >100 µg/mL | SI (HFF [1]): 1600; IC50 (HFF [2]): 0.2 µg/mL (≈ 0.754 µM); MTC (HFF [4]): 320 µg/mL |
| Nc1ncnc2c1ncn2C/C(=C\CO)CO | > 500 µg/mL | – | 260 µg/mL (≈ 1110 µM) | >100 µg/mL | IC50 (CCRF-CEM [8]): > 100 µg/mL |
| Nc1nc(N)c2ncn(CC3(CO)CC3CO)c2n1 (stereo not drawn) | 29 µg/mL (≈ 110 µM) | 32.1 µg/mL (≈ 121 µM) | > 500 µg/mL | >100 µg/mL | – |
| Nc1nc(O)c2ncn(C[C@@]3(CO)C[C@@H]3CO)c2n1 (stereo in doubt; 3) | – | – | – | – | IC50 (Vero [3]; vero): 0.046 µg/mL (≈ 0.173 µM); CC50 (Vero [6]): 530 µg/mL (≈ 2000 µM) |
| Nc1nc(O)c2ncn(C[C@@]3(CO)C[C@@H]3CO)c2n1 (stereo in doubt; 3b) | – | – | > 500 µg/mL | – | IC50 (Vero [3]; vero): 2.2 µg/mL (≈ 8.29 µM) |
| Cc1cn(C[C@]2(CO)C[C@@H]2CO)c(=O)[nH]c1=O (stereo in doubt; 41a) | > 500 µg/mL | – | > 500 µg/mL | >100 µg/mL | IC50 (CCRF-CEM [5]; ccrf-cem): > 100 µg/mL |
| Cc1cn(C[C@]2(CO)C[C@@H]2CO)c(=O)[nH]c1=O (stereo in doubt; 41b) | – | – | – | – | IC50 (CCRF-CEM [5]; ccrf-cem): 3.2 µg/mL (≈ 13.3 µM) |
| Nc1nc2c(ncn2COCCO)c(=O)[nH]1 [ACYCLOVIR] | 0.81 µg/mL (≈ 3.6 µM) | – | 820 µg/mL (≈ 3640 µM) | – | MTC (HFF [4]): > 320 µg/mL |
| Cc1cn([C@H]2C[C@H](N=[N+]=[N-])[C@@H](CO)O2)c(=O)[nH]c1=O [ZIDOVUDINE] | – | – | – | – | CC25 (CCRF-CEM [9]): 35.6 µg/mL (≈ 133 µM); IC50 (CCRF-CEM [10]): 0.003 µg/mL (≈ 0.0112 µM) |
